From paper PMC6595297 (British Journal of Clinical Pharmacology, 2019)

What was measured:
[1] = tested on: multidrug resistance protein 1 (MDR1)/P‐glycoprotein (P‐gp); settings: in vitro, ref data on file; cited from earlier work
[2] = Phase I DDI study: pevonedistat plasma PK alone and with fluconazole; type: in vivo, human
Outline: (§1)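 Single IV pevonedistat given on day 1 alone and on day 8 with the CYP3A inhibitor. K2EDTA plasma was sampled within 1 h predose, at end of infusion, and at 0.5, 1, 2, 3, 4, 8, 12, 24, 48 and 72 h postdose. Samples were assayed by two GLP-validated LC–MS/MS methods (0.0500–25.0 and 1.00–500 ng mL−1). Noncompartmental PK was used. Day 8/day 1 geometric mean ratios with 90% CIs came from ANOVA (subject random), back-transformed.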

[3] = Phase I DDI study: pevonedistat plasma PK alone and with itraconazole; type: in vivo, human; settings: for AUC(0-t) / AUC(0-inf) / Cmax / clearance / half-life: human, plasma; for AUC(0-t): AUClast; for Cmax: C max; for clearance: CL; for half-life: t 1/2, mean (standard deviation)
Outline: as §1

[4] = estimated across doses and schedules, 1‐h IV infusion; cited from earlier work
CYP3A4 = settings: in vitro metabolism studies, ref data on file; cited from earlier work
[5] = preliminary data, cancer patients, ref data on file; cited from earlier work
[6] = Pevonedistat 8 mg m^−2, + fluconazole (day 8) vs alone (day 1), n = 12
[7] = human, plasma, intravenous, 8 mg
[8] = Pevonedistat 8 mg m^−2, + itraconazole (day 8) vs alone (day 1), n = 13
[9] = Pevonedistat 15 mg m^−2, + itraconazole (day 8) vs alone (day 1), n = 6
[10] = Pevonedistat 20 mg m^−2, + itraconazole (day 8) vs alone (day 1), n = 14
[11] = dose‐normalized PK, 8–20 mg m^−2 pooled, + itraconazole vs alone, n = 33
[12] = intravenous, 8 mg, geometric LS mean reference condition (day 1), Pevonedistat 8 mg m^−2 alone, itraconazole cohort, n = 13
[13] = intravenous, 15 mg, geometric LS mean reference condition (day 1), Pevonedistat 15 mg m^−2 alone, itraconazole cohort, n = 6
[14] = intravenous, 20 mg, geometric LS mean reference condition (day 1), Pevonedistat 20 mg m^−2 alone, itraconazole cohort, n = 14
[15] = intravenous, geometric LS mean test condition (day 8), Pevonedistat 8 mg m^−2 + itraconazole, n = 13, value from n − 1 patients
[16] = intravenous, geometric LS mean test condition (day 8), Pevonedistat 15 mg m^−2 + itraconazole, n = 6
[17] = intravenous, geometric LS mean test condition (day 8), Pevonedistat 20 mg m^−2 + itraconazole, n = 14
[18] = iv, 8 mg, geometric mean (% CV), 8 mg m^−2 IV single dose, – itraconazole (day 1), n=13
[19] = iv, 20 mg, geometric mean (% CV), 20 mg m^−2 IV single dose, – itraconazole (day 1), n=14
[20] = integrated analysis, 8–20 mg m^−2, n = 33

NS(=O)(=O)OC[C@@H]1C[C@@H](n2ccc3c(N[C@H]4CCc5ccccc54)ncnc32)C[C@@H]1O [Pevonedistat]
Substrate of MDR1/P‐gp [1]: substrate
AUClast, geometric LS mean ratio (test/reference) (90% CI) [2, 6]: 110.21 (102.34–118.69) %
AUC∞, geometric LS mean ratio (test/reference) (90% CI) [2, 6]: 110.66 (102.53–119.43) %
C max, geometric LS mean ratio (test/reference) (90% CI) [2, 6]: 98.75 (82.60–118.05) %
AUC(0-inf) [2, 7]: 450 ng·h/mL
AUC(0-t) [2, 7]: 445 ng·h/mL
Cmax [2, 7]: 51.6 ng/mL
AUC(0-inf) ([2]; human, plasma, iv, 8 mg): 450 ng·h/mL
Cmax ([2]; human, plasma, iv, 8 mg): 51.6 ng/mL
clearance ([2]; human, plasma, iv, 8 mg): 528 mL/min
half-life ([2]; human, plasma, iv, 8 mg): 11.1 h
AUC∞ geometric mean ratio, presence vs. absence of fluconazole ([2]; pevonedistat 8 mg m^−2, n = 12): 1.11
AUClast, geometric LS mean ratio (test/reference) (90% CI) [3, 8]: 121.57 (110.92–133.24) %
AUC∞, geometric LS mean ratio (test/reference) (90% CI) [3, 8]: 122.95 (112.13–134.82) %
C max, geometric LS mean ratio (test/reference) (90% CI) [3, 8]: 113.05 (85.35–149.74) %
AUClast, geometric LS mean ratio (test/reference) (90% CI) [3, 9]: 130.16 (106.99–158.35) %
AUC∞, geometric LS mean ratio (test/reference) (90% CI) [3, 9]: 132.70 (111.10–158.49) %
C max, geometric LS mean ratio (test/reference) (90% CI) [3, 9]: 159.55 (89.97–282.96) %
AUClast, geometric LS mean ratio (test/reference) (90% CI) [3, 10]: 101.36 (90.72–113.23) %
AUC∞, geometric LS mean ratio (test/reference) (90% CI) [3, 10]: 100.89 (91.14–111.68) %
C max, geometric LS mean ratio (test/reference) (90% CI) [3, 10]: 77.26 (55.19–108.17) %
Dose‐normalized AUClast, geometric LS mean ratio (test/reference) (90% CI) [3, 11]: 113.61 (105.65–122.18) %
Dose‐normalized AUC∞, geometric LS mean ratio (test/reference) (90% CI) [3, 11]: 114.24 (106.54–122.50) %
Dose‐normalized C max, geometric LS mean ratio (test/reference) (90% CI) [3, 11]: 102.41 (83.12–126.19) %
AUC(0-t) [3, 12]: 459 ng·h/mL
AUC(0-inf) [3, 12]: 465 ng·h/mL
AUC(0-t) [3, 13]: 793 ng·h/mL
AUC(0-inf) [3, 13]: 798 ng·h/mL
AUC(0-t) [3, 14]: 1110 ng·h/mL
AUC(0-inf) [3, 14]: 1120 ng·h/mL
AUC(0-t) [3, 15]: 558 ng·h/mL
AUC(0-t) ([3]; intravenous, geometric LS mean test condition (day 8), Pevonedistat 15 mg m^−2 + itraconazole, n = 6, value from n − 1 patients): 1030 ng·h/mL
AUC(0-t) ([3]; intravenous, geometric LS mean test condition (day 8), Pevonedistat 20 mg m^−2 + itraconazole, n = 14, value from n − 1 patients): 1130 ng·h/mL
AUC(0-inf) [3, 15]: 572 ng·h/mL
AUC(0-inf) [3, 16]: 1060 ng·h/mL
AUC(0-inf) [3, 17]: 1130 ng·h/mL
Cmax ([3]; intravenous, geometric LS mean test condition (day 8), Pevonedistat 8 mg m^−2 + itraconazole, n = 13): 66.8 ng/mL
Cmax [3, 16]: 193 ng/mL
Cmax [3, 17]: 137 ng/mL
AUC(0-inf) [3, 18]: 465 ng·h/mL
clearance [3, 18]: 487 mL/min
half-life ([3]; iv, 8 mg, 8 mg m^−2 IV single dose, – itraconazole (day 1), n=13): 10.8 h
AUC(0-inf) ([3]; iv, 15 mg, geometric mean (% CV), 15 mg m^−2 IV single dose, – itraconazole (day 1), n=6): 798 ng·h/mL
half-life ([3]; iv, 15 mg, 15 mg m^−2 IV single dose, – itraconazole (day 1), n=6): 9.8 h
AUC(0-inf) [3, 19]: 1120 ng·h/mL
clearance [3, 19]: 597 mL/min
half-life ([3]; iv, 20 mg, 20 mg m^−2 IV single dose, – itraconazole (day 1), n=14): 10 h
half-life ([3]; iv, 8 mg m^−2 IV single dose, + itraconazole (day 8), n=13): 13.5 h
half-life ([3]; iv, 15 mg m^−2 IV single dose, + itraconazole (day 8), n=6): 11 h
half-life ([3]; iv, 20 mg m^−2 IV single dose, + itraconazole (day 8), n=14): 10.8 h
Dose‐normalized AUC∞ geometric mean ratio, presence vs. absence of itraconazole [3, 20]: 1.14
Increase in geometric mean dose‐normalized AUC∞ with itraconazole [3, 20]: 14%
AUC∞ geometric mean ratio, presence vs. absence of itraconazole ([3]; pevonedistat 8 mg m^−2): 1.23
Increase in pevonedistat plasma systemic exposure with concomitant itraconazole ([3]; pevonedistat 8 mg m^−2 single dose): 23%
AUC∞ geometric mean ratio, presence vs. absence of itraconazole ([3]; pevonedistat 20 mg m^−2): 1.01
Mean terminal elimination half‐life (t 1/2) [4]: 10 to 11 h
Contribution of CYP3A4 to pevonedistat biotransformation (CYP3A4): 97%
Administered dose accounted for by metabolites [5]: approximately 80%
